Here are results for one compound from ChEMBL document CHEMBL1123566, “Synthesis and cardiac electrophysiological activity of 2- and 3-[(substituted phenyl)alkyl]quinuclidines. Structure-activity relationships” (1987).

SMILES strings stand for the structures. “And” between values parts separate entries of the source, which are not always exact repeats. Equal entries are not always repeated.

In assay [1] the test system is Canis familiaris. In words: Effective dose administered intravenously to elicit Antiarrhythmic efficacy in anesthetized dogs was reported; Number of animals effective at that dose is 1. Type of assay: functional, Canis lupus familiaris, Heart. The gist of the method:
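Dogs are anesthetized and the chest reopened. Stimulating and recording electrodes go on the myocardium. Reproducible PES-induced sustained VT or VF is confirmed first; SVT is ended by burst pacing and VF by DC countershock. Compound is given iv in 0.9% saline and inducibility retested. A dose counts as effective when SVT/VF cannot be reinduced in two of three animals.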

The species entered for assay [2] is Canis familiaris. In words: In vitro electrophysiological evaluation in canine cardiac ventricular muscle reported as maximum % change for functional refractory period (FRP) at 0.1-100 uM concentration range; concentration at which it occurred is 100. Also on record: species or system Canis lupus familiaris, Muscle tissue.
The species entered for assay [3] is Canis familiaris. The assay can be described thus: In vitro electrophysiological evaluation in canine cardiac ventricular muscle reported as % change for the functional refractory period (FRP) at 10 uM at concentration range of 0.1-100 uM. Details: species or system Canis lupus familiaris, Muscle tissue. Put shortly:
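Canine right ventricle and papillary muscle strips in oxygenated Tyrode's solution, fitted with stimulating and recording electrodes. The extra-stimulus conduction-interval method was adapted for in vitro use. FRP and CT were read from a conduction-interval curve before and after various compound concentrations, and expressed as percent change from control. Compounds were taken from 10 mM deionized-water stock into Tyrode's. Each strip was used once as its own control.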

For assay [4], the species on record is Canis familiaris. In words: In vitro electrophysiological evaluation in canine cardiac ventricular muscle reported as % change for conduction time(CT) at 10 uM at 0.1-100 uM concentration range; Minimal (<10% decrease or increase in […]). Type of assay: functional, Canis lupus familiaris, Muscle tissue. Put shortly:
(§1)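 Canine right ventricular/papillary muscle strips in oxygenated Tyrode's, extracellular extra-stimulus conduction-interval method. FRP and CT are read from conduction-interval curves before and during rising concentrations. Compound is a 10 mM aqueous stock diluted into Tyrode's. Each strip is used once as its own control. Readouts are percent change from control at 10 μM, plus the maximum change with its concentration.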

For assay [5], the species on record is Canis familiaris. In words: (§2) In vitro electrophysiological evaluation in canine cardiac occurred is 100. Type of assay: functional. The note with it: Canis lupus familiaris; Heart.
The species entered for assay [6] is Canis familiaris. In words: In vitro electrophysiological evaluation in canine cardiac ventricular muscle reported as maximum % change for conduction time(CT) at 0.1-100 uM concentration range; Minimal (<10% decrease or increase in […]). In kind it is functional, Canis lupus familiaris, Muscle tissue. Put shortly: as §1
Assay [7] is filed under the species Canis familiaris. In words: In vitro electrophysiological evaluation in canine cardiac Purkinje fibres reported as percent change Vmax at 10 uM at concentration range of 0.1-100 uM; Minimal (<10% decrease or increase in Vmax). In kind it is functional, organism-based. The note with it: Canis lupus familiaris, Purkinje fiber. Put shortly: (§3)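 Canine cardiac Purkinje fibres, intracellular microelectrode recording, paced at a basic cycle length of 1 s. APD95 and Vmax read simultaneously. Compound: 10 mM stock in deionized water, diluted into Tyrode's solution, tested over the stated concentration range. Each fibre used once as its own control. Result is % change from control, given at 10 µM or as the maximum with its concentration. M = <10% decrease or an increase in Vmax.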

For assay [8], the species on record is Canis familiaris. In words: In vitro electrophysiological evaluation in canine cardiac Purkinje fibres reported as percent change Vmax at 10 uM at concentration range of 1-30 uM; Minimal (<10% decrease or increase in Vmax). In kind it is functional. The note with it: Canis lupus familiaris, Purkinje fiber.
Assay [9] is filed under the species Canis familiaris. The assay is described as §2. In kind it is functional. As to conditions: Canis lupus familiaris; Heart. This is another data set of the same source.
For assay [10], the species on record is Canis familiaris. The description is as §2. In kind it is functional. As to conditions: Canis lupus familiaris; Heart. This is another data set of the same source.
The species entered for assay [11] is Canis familiaris. In words: In vitro electrophysiological evaluation in canine cardiac Purkinje fibres reported as percent change Vmax at 10 uM at concentration range of 5-100 uM; Minimal (<10% decrease or increase in Vmax). In kind it is functional. The note with it: Canis lupus familiaris, Purkinje fiber.
The species named for assay [12] is Canis familiaris. The assay can be described thus: In vitro electrophysiological evaluation in canine cardiac Purkinje fibres reported as maximum percent change Vmax concentration range of 0.1-100 uM; Minimal (<10% decrease or increase in Vmax). In kind it is functional. As to conditions: Canis lupus familiaris; Purkinje fiber. Put shortly:
as §3

Assay [13] is filed under the species Canis familiaris. The assay can be described thus: (§4) In vitro electrophysiological activity in canine cardiac occurred is 100. In kind it is functional, Canis lupus familiaris, Heart.
For assay [14], the species on record is Canis familiaris. The description is as §4. Type of assay: functional, Canis lupus familiaris, Heart. This is another data set of the same source.
Assay [15] is filed under the species Canis familiaris. The assay can be described thus: In vitro electrophysiological evaluation in canine cardiac Purkinje fibres reported as % change for action potential duration at 10 uM at 1-30 uM concentration range. Type of assay: functional, Canis lupus familiaris, Purkinje fiber. Put shortly: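 Canine cardiac Purkinje fibers, intracellular recording, paced at a basic cycle length of 1 s. APD95 and Vmax are recorded together across cumulative concentrations. Compound is a 10 mM aqueous stock diluted into Tyrode's solution. Each fiber is used once as its own control. Readouts are percent change from control at 10 μM, and the maximum change with the concentration where it occurred.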

The species entered for assay [16] is Canis familiaris. In words: In vitro electrophysiological evaluation in canine cardiac Purkinje fibres reported as % change for action potential duration at a concentration of 10 uM. In kind it is functional, Canis lupus familiaris, Purkinje fiber. Put shortly:
as §3

The species entered for assay [17] is Canis familiaris. The description is as §4. Type of assay: functional, Canis lupus familiaris, Heart. The source holds these as a separate data set.
For assay [18], the species on record is Canis familiaris. The description is as §4. In kind it is functional, Canis lupus familiaris, Heart. This is another data set of the same source.

`CCN(CC)CC(=O)Nc1c(C)cccc1C` [LIDOCAINE]: the Effective dose in the assay with Canis familiaris [1] is 3 mg/kg. For the same compound, the FRP in the assay listed under Canis familiaris [2] is 23% and 8% and 18%; in the assay filed under Canis familiaris [3], 6% and 4% and 2%. In addition, the CT in the assay listed under Canis familiaris [4] and in the assay listed under Canis familiaris [6] was below 10% in each case. Further, the Vmax was -10% in the assay listed under Canis familiaris [5]; below 10% in the assay filed under Canis familiaris [7]; below 10% in the assay filed under Canis familiaris [8]; -42% in the assay listed under Canis familiaris [9]; -11% in the assay listed under Canis familiaris [10]; below 10% in the assay filed under Canis familiaris [11]. In the assay listed under Canis familiaris [12], the Vmax was below 10%. Further, the APD95 in the assay filed under Canis familiaris [13] is reported as -48%; in the assay filed under Canis familiaris [14], -43%; in the assay filed under Canis familiaris [15] it was -30%; in the assay listed under Canis familiaris [16] it was -23%; in the assay filed under Canis familiaris [17], -43%; in the assay filed under Canis familiaris [18] it was -33%.
